Only some compounds are listed: those with a hit (about 0.99% of all), similar ones and a draw of the others.
SKN-1 block: C. elegans SKN-1 inhibition; 0.49% of 360,000 active; AID 624304; C. elegans VP596 Pgst-4::GFP/RFP ratio, acrylamide-induced, 24 h; inhibition, % at 21.8 µM;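 active = interference check ratio from 0.5 to 1.5 plus GFP to RFP signal ratio inhibition reaching or exceeding a fixed threshold, cut at about 30% in these data, passing the limit was not always enough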
TLR4 MyD88 comp: TLR4-MyD88 interaction inhibition in cells | O00206+Q99836 | HeLa CL3-4 TLR4/MyD88 BLA complementation, FRET ratio | inhibition, % at 8.4 µM | 0.18% of 200,000 active | AID 861; in the data active = inhibition above about 25%
TLR9-MyD88 block: inhibitors of human TLR9-MyD88 binding; CHO BLA complementation TLR9-MyD88, CCF4 FRET ratio; inhibition, % at 4.98 µM; 0.21% of 340,000 active; Q9NR96+Q99836; AID 504734;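 active = inhibition above the mean over all tested compounds plus 3 SD, cut at about 21% in these data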
Target sequence (Q99836 whole entry, looked up): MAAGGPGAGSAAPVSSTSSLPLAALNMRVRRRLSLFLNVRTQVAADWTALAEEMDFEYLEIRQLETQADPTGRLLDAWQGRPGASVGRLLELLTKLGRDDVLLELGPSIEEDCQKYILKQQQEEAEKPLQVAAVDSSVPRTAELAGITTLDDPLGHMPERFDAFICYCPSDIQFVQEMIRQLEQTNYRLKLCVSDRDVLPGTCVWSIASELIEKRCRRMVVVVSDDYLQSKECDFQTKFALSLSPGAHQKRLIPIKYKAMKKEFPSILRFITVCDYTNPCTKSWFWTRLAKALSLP
Target sequence (Q9NR96 whole entry, looked up): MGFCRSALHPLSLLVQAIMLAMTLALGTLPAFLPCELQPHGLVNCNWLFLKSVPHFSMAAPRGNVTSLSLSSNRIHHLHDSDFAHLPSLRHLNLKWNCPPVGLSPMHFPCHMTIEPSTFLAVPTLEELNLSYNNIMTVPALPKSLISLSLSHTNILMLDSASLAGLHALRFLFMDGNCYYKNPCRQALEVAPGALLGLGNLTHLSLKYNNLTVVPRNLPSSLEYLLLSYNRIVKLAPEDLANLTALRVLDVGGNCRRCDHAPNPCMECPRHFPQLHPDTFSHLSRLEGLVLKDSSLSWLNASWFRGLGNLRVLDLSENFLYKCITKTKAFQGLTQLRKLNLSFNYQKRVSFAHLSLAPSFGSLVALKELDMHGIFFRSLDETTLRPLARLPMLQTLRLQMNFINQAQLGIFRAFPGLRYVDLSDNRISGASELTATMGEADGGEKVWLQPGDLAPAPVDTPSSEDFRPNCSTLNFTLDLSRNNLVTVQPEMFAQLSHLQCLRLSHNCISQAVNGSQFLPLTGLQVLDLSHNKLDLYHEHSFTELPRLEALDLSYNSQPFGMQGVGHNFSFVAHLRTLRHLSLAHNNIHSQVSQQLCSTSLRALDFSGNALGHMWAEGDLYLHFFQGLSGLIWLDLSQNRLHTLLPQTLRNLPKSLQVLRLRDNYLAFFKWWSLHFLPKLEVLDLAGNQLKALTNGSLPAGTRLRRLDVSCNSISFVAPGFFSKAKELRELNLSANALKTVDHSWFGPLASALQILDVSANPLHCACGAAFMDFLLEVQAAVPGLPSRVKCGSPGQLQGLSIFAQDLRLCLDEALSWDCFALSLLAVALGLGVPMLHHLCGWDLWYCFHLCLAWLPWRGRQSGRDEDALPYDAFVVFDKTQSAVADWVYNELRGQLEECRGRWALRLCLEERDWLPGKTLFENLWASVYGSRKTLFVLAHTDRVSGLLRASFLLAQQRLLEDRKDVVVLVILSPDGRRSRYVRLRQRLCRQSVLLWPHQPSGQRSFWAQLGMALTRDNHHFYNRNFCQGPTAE
MT1-MMP act inh: blocks activation of human MT1-MMP | GFP/RFP ratio change, % at 20 µM | 0.061% of 360,000 active | P50281 | HT1080 RFP-PRO-GFP cells, GFP/RFP ratio fluorescence, overnight; percent of plate control window, DMSO zero;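 active = GFP/RFP ratio change of at least 30% with cell ATP level not reduced by more than half and red fluorescence within 50% of control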
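Assay system: HT1080 RFP-PRO-GFP cells | Dosing: 20 µM single dose, 1% DMSO | Incubation: Cells overnight before dosing, compound overnight, 37 °C, 5% CO2 | Evaluation: GFP/RFP fluorescence ratio | Control set: DMSO-only wells and HT1080 RFP-L50D-GFP cell wells as references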
NOD2 RIPK2 PPI: inhibitors of human NOD2-RIPK2 interaction; CHO BLA complementation NOD2-RIPK2, CCF4 ratio; O43353; 0.38% of 360,000 active; inhibition, % at 4.98 µM; AID 624267; in the data active = inhibition above about 21%
Each line names hits and unclear results; the compound was inactive in the other large screens.

CCN(C(=O)COC(=O)c1ccc(S(=O)(=O)N2CCCc3ccccc32)cc1)C1CCS(=O)(=O)C1 (stereo not drawn)	none
CN1C(=O)/C(=C/C=C2\SCCN2C)N(C)C1=S	SKN-1 block 47
CN(CC(=O)Nc1cccc(F)c1)C(=O)CC1CC2CCC1C2 (stereo not drawn)	SKN-1 block 36 (no result: TLR4 MyD88 comp)
CN(C)/C=C/C(=O)/C=C/c1ccc(Cl)cc1	none
Nc1ccc2nc(-c3ccccc3)sc2c1	SKN-1 block 82
Cc1csc2nc(CNS(=O)(=O)c3ccc4c(c3)CCCC4)cn12	SKN-1 block 36
C[n+]1ccc(C(=O)Nc2ccccc2Cl)cc1	none (no result: TLR4 MyD88 comp)
COc1ccc2[nH]cc(CCNC(=O)c3ccccc3Cl)c2c1	none (no result: TLR4 MyD88 comp)
CCN(CC(=O)Nc1ccccc1C(F)(F)F)C(=O)C1CC(=O)N(Cc2ccccc2)C1 (stereo not drawn)	SKN-1 block 35 (no result: TLR4 MyD88 comp)
Cc1ncc(N=Nc2ccccc2Cl)c(-c2ccccc2)n1	none
COC(=O)c1ccc(-c2ccc(Cl)cc2)nc1C	SKN-1 block 51
COCCCn1c(=O)c2ccccc2n(Cc2cccc(C)c2)c1=O	SKN-1 block 40 (no result: TLR4 MyD88 comp)
O=C(COc1ncnc2c(Cl)cc(Cl)cc12)N1CCCCC1	SKN-1 block 30
CSc1ccc(-c2nnn(Cc3ccc(Br)cc3)n2)cc1	SKN-1 block 36
O=C1/C(=C/N(C(=O)c2ccco2)c2ccc(Br)cc2)Sc2ccccc21	SKN-1 block 38
COc1ccc(NC(=O)C(c2ccc(C#N)cc2)n2c(=O)c(-c3ccco3)nc3ccccc32)cc1 (stereo not drawn)	none (no result: TLR4 MyD88 comp, TLR9-MyD88 block)
COc1cc(/C=C2\S/C(=N/S(=O)(=O)c3ccc(C)cc3)NC2=O)c([N+](=O)[O-])cc1OC	none
CCc1nnc(NS(=O)(=O)c2ccc(Nc3ccc([N+](=O)[O-])c4nonc34)cc2)s1	SKN-1 block 51
Cc1ccc(S(=O)(=O)N(C)CC(=O)Nc2nnc(CC(C)C)s2)cc1	none (no result: TLR4 MyD88 comp)
Cc1nn(-c2ccccc2)c(Cl)c1/C=N/O	none
COC(=O)CCC(=O)OC1(C)C(=O)C2=CN(Cc3ccc(OC)cc3)C(c3ccc(OC)cc3)=CC2=C(Br)C1=O (stereo not drawn)	none (no result: TLR4 MyD88 comp)
CSc1ccc(Cl)c(C(=O)NCc2ccco2)c1	SKN-1 block 41
CCS(=O)(=O)N1N=C(c2cccc(NS(C)(=O)=O)c2)CC1c1ccc(C)cc1 (stereo not drawn)	none
COc1ccc(C(=O)/C=C/Nc2ccccn2)c(OC)c1	none (no result: TLR4 MyD88 comp, TLR9-MyD88 block)
COc1ccc(-c2cc(-c3ccccc3)n[nH]2)c(O)c1	SKN-1 block 35
COc1cc(C2c3c(oc4ccccc4c3=O)C(=O)N2c2nccs2)ccc1O (stereo not drawn)	none (no result: TLR4 MyD88 comp)
O=C(/C=C/Nc1ccc(Br)cc1F)c1ccccc1	SKN-1 block 50
O=C(CSc1nc2ccccc2c2nc3ccccc3n12)NCc1ccco1	SKN-1 block 48
c1ccc(-c2csc(-c3cccnc3)n2)cc1	SKN-1 block 42
CCCCCCCCOc1ccc(C2OC34CCCCC3C(C#N)(C#N)C2(C#N)C(=N)O4)cc1 (stereo not drawn)	SKN-1 block 47
O=C(O)CCn1c(SCCOc2ccccc2F)nc2ccccc21	none (no result: TLR4 MyD88 comp)
O=C(NC1CCCC1)C1C(c2ccc(C(F)(F)F)cc2)=Nc2ccccc2N1C(=O)c1ccco1 (stereo not drawn)	SKN-1 block 41 (no result: TLR4 MyD88 comp, TLR9-MyD88 block)
N/C(=N\OC(=O)COc1ccc(Cl)cc1)c1cccnc1	SKN-1 block 37
O=C(Nc1ccccc1Cl)c1cc(C2CCCN(C(=O)OCCF)C2)on1 (stereo not drawn)	SKN-1 block 37 (no result: TLR4 MyD88 comp, TLR9-MyD88 block)
CC(C)(C)OC(=O)C[C@H]1C/C=C\C[C@H](CC(=O)NCCO)C(=O)NC[C@@H](c2ccccc2)OC1=O	none (no result: TLR4 MyD88 comp)
Cc1ccc(C2=CC(c3cccs3)n3nnnc3N2)cc1 (stereo not drawn)	none
COc1cccc(-c2nc(-c3cccs3)no2)c1	SKN-1 block 46 (no result: TLR4 MyD88 comp)
Cc1cc(C)cc(N(C(=O)CNC(=O)c2ccco2)C(C(=O)NC2CCCCC2)c2ccncc2)c1 (stereo not drawn)	none (no result: TLR4 MyD88 comp)
O=C(/C=C/Sc1ccc(C(F)(F)F)cn1)c1ccccc1	none (no result: TLR4 MyD88 comp)
CCCCCCCCCCOC(=O)Cn1c(COc2ccccc2C)[n+](C)c2ccccc21	NOD2 RIPK2 PPI 22 (no result: TLR4 MyD88 comp)
N/C(=N\OC(=O)COc1ccc2ccccc2c1)c1ccncc1	SKN-1 block 39
NC(N)=Nc1ccc(C=C2C=Cc3ccccc32)cc1	none (no result: TLR4 MyD88 comp)
CC(=O)NCCc1cc2cc(C)c(C)cc2[nH]c1=O	SKN-1 block 32
Cc1ccc(OCCN2C(=O)C(=O)c3cccc(C)c32)cc1	none
CCCNc1c(F)c(F)c2c(C)c3ccccc3nc2c1F	SKN-1 block 39
COc1ccccc1C(=O)NC(=O)COC(=O)Cc1ccccc1[N+](=O)[O-]	none (no result: TLR4 MyD88 comp)
Cn1ncc(C#N)c1/N=C/N1CCCC1	SKN-1 block 42
CCc1ccc(-c2nn(-c3cc(Cl)ccc3[N+](=O)[O-])c(=O)c3ccccc23)cc1	SKN-1 block 37
CN1/C(=C\C(=O)Nc2cccc(Cl)c2)C(C)(C)c2ccccc21	SKN-1 block 50
CSc1ccccc1C(=O)C1CCCN(C(=O)c2cncs2)C1 (stereo not drawn)	none (no result: TLR4 MyD88 comp)
COC(=O)[C@]12CCCCC=C1N(Cc1ccc3c(c1)OCO3)C(=O)[C@H](CC(=O)NCCCN1CCCC1=O)C2	none (no result: TLR4 MyD88 comp, TLR9-MyD88 block)
CC(=O)Nc1ccc(NC(=O)CSc2ccc3nnc(CCNS(=O)(=O)c4ccc(C)cc4)n3n2)cc1	none (no result: TLR4 MyD88 comp)
CCOc1ccccc1NC(=O)C(CC(C)C)NC(=O)C1CCC(C)CC1 (stereo not drawn)	SKN-1 block 41
Cc1cccc(NC(=O)c2ccc3c(c2)C(=O)N(c2ccccc2C)C3=O)n1	SKN-1 block 43 (no result: TLR4 MyD88 comp)
CSc1nsc(SCc2ccc(F)cc2)n1	SKN-1 block 60
CCc1cc2c(=O)nc3n(c2s1)Cc1ccccc1/C3=C(/O)c1cccc([N+](=O)[O-])c1	none
O=C(CCC1CCCN(C(=O)c2cccc(F)c2)C1)N1CCN(c2ccccn2)CC1 (stereo not drawn)	none (no result: TLR4 MyD88 comp)
C=CCN1C=C/C(=C\C=C(C#N)C#N)c2ccccc21	SKN-1 block 35
COc1ccc(OC)c(NC(=O)NC2CCCc3ccccc32)c1 (stereo not drawn)	none (no result: TLR4 MyD88 comp)
Nc1nc(-c2ccc(Br)cc2)cs1	none
O=C(O)CNS(=O)(=O)c1ccc2c(c1)C(=O)c1cc(S(=O)(=O)NCC(=O)O)ccc1-2	SKN-1 block 29 (no result: TLR4 MyD88 comp)
Clc1ccsc1-c1ccnc(-n2cccc2)n1	none
CN(C)CC(O)c1ccc(C=Cc2ccc(Cl)cc2)cc1 (stereo not drawn)	SKN-1 block 53 (no result: TLR4 MyD88 comp)
CCC(C)(C)C(=O)Nc1ncc(S(=O)(=O)c2ccc([N+](=O)[O-])cc2)s1	SKN-1 block 36
Cn1ncc(C#N)c1/N=C/N1CCCCC1	none
CCOc1ccc(S(=O)(=O)NCc2ccc3c(c2)OCO3)cc1NC(C)=O	none (no result: TLR4 MyD88 comp)
COC(=O)[C@@]1(Cc2ccc(F)cc2)[C@H]2c3cc(C(=O)N4CCCC4)n(Cc4ccc(C)o4)c3C[C@H]2CN1C(=O)c1ccccc1	none (no result: TLR4 MyD88 comp, TLR9-MyD88 block)
O=C(COC(=O)c1ccc(Br)o1)Nc1cccc(S(=O)(=O)N2CCCCC2)c1	none (no result: TLR4 MyD88 comp)
COc1cc(SC)ccc1C(=O)Nc1ccc(Cl)cn1	SKN-1 block 35
O=C(NC(=S)N1CCN(C/C=C/c2ccccc2)CC1)c1ccco1	none
c1ccc(-c2nc3cc4ccccc4cc3[nH]2)nc1	SKN-1 block 42
Cc1ccsc1CN(C)C(=O)CN1C(=O)NC2(CCCCC2C)C1=O (stereo not drawn)	none (no result: TLR4 MyD88 comp)
O=C(CC[C@H]1O[C@@H](n2cnc3c(NC(=O)c4ccccc4)ncnc32)[C@H](O)[C@@H]1O)N[C@@H](CO)c1ccccc1	none (no result: TLR4 MyD88 comp, TLR9-MyD88 block)
CCCNC(=O)c1ccc(N2CCC3(CC2)CC(c2cccc(Br)c2)=NO3)c(NC(=O)c2ccc(Cl)c([N+](=O)[O-])c2)c1	none (no result: TLR4 MyD88 comp)
